This is an account of results in ChEMBL document CHEMBL4680083, “Identification of Tricyclic Agonists of Sphingosine-1-phosphate Receptor 1 (S1P) Employing Ligand-Based Drug Design” (J Med Chem, 2016).

In series [1] the target is Sphingosine 1-phosphate receptor 1 (Homo sapiens, UniProt P21453). Description: Agonist activity at human S1P1 expressed in CHO cell membranes assessed as stimulation of [35S]-GTPgamma-S binding measured after 45 mins by liquid scintillation counting method. On the set-up: species or system Cell membrane. Put shortly:
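S1P1/CHO cell membranes at 3 μg protein/well with 3-fold compound dilutions. [35S]GTPγS 0.2 nM final, 45 min at room temperature. Filter-plate capture, water washes, scintillation counting. EC50 taken at 50% of each compound's own Ymax.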
(Binding of GTPγS marks nucleotide exchange on a G protein.)

Series [2] deals with Sphingosine 1-phosphate receptor 3 (Homo sapiens, UniProt Q99500). In words: Agonist activity at human S1P3 expressed in CHO cell membranes assessed as stimulation of [35S]-GTPgamma-S binding measured after 45 mins by liquid scintillation counting method. Set-up: species or system Cell membrane.
Sequence of Sphingosine 1-phosphate receptor 3 (Q99500 whole entry): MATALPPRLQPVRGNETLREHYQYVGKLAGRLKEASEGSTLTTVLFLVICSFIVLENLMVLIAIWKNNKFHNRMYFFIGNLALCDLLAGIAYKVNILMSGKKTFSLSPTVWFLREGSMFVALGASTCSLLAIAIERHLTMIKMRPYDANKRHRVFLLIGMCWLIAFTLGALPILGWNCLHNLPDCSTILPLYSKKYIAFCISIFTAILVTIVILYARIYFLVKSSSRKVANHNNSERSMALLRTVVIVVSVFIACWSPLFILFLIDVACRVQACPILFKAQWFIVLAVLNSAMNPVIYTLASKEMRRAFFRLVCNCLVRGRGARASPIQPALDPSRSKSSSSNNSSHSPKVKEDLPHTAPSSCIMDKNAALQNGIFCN
Series [3] concerns Rattus norvegicus. Description: Reduction in circulating lymphocytes count in Lewis rat blood at 1 mg/kg, po measured at 4 hrs by hematology analyzer based analysis. The series is classed as functional. Set-up: scale not given: the % may be the effect or the level left. Put shortly: (§1)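 Lewis rats were given an oral dose as a solution or suspension in PEG300, with controls receiving vehicle only. Blood was taken by retro-orbital bleeding under isoflurane at 4 and 24 h. Lymphocytes were counted on a hematology analyzer. Reduction is relative to the vehicle group, averaged over the animals in each group (n = 3−4).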

In series [4] the test system is Rattus norvegicus. In words: Reduction in circulating lymphocytes count in Lewis rat blood at 1 mg/kg, po measured at 24 hrs by hematology analyzer based analysis. The class given is functional. Set-up: scale not given: the % may be the effect or the level left. Put shortly: as §1
Series [5] is described as follows: Plasma concentration in Lewis rat at 1 mg/kg, po measured at 24 hrs. The class given is ADME, organism-based. As to conditions: for concentration / Cp: in vivo, 1 mg/kg, 24 h; for concentration at 24 h: Lewis, plasma; for Cp: BLD = below limit of detection. Put shortly: (§2)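 Lewis rats received a single oral 1.0 mg/kg dose as solution or suspension in PEG300. Blood was drawn retro-orbitally under isoflurane at 4 h and 24 h, within the blood lymphocyte reduction study. n = 3−4 per group, group mean reported.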

Series [6] in a line: Ratio of plasma concentration in Lewis rat at 1 mg/kg, po measured at 4 hrs to plasma concentration in Lewis rat at 1 mg/kg, po measured at 24 hrs. The class given is ADME, organism-based. As to conditions: in vivo.
The nature of series [7]: Selectivity index, ratio of EC50 for agonist activity at human S1P3 expressed in CHO cell membranes to EC50 for agonist activity at human S1P1 expressed in CHO cell membranes. The class given is cell-based.
Series [8] can be described thus: Plasma concentration in Lewis rat at 1 mg/kg, po measured at 4 hr. The series is classed as ADME, organism-based. As to conditions: for concentration at 4 h: Lewis, plasma. The method in brief: as §2

Sequence of Sphingosine 1-phosphate receptor 1 (P21453 whole entry): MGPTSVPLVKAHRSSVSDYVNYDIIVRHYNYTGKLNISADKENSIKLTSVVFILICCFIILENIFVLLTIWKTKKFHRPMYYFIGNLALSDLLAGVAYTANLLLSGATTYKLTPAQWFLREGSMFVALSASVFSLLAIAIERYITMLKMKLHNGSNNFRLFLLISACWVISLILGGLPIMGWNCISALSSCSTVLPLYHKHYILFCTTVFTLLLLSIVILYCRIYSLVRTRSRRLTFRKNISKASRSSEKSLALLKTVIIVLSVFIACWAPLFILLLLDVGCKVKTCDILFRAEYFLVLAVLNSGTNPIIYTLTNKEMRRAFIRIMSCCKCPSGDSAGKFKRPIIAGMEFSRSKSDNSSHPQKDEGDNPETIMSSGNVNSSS

A word on the EC50: it is the concentration at which the effect is half-maximal. As for `O=C(O)[C@H]1CCCN(CC(O)c2ccc3c(c2)CCc2c-3noc2-c2noc(-c3ccccc3)c2C(F)(F)F)C1` (stereo in doubt; 76) [listing 1 of 2 here], the half-maximal effective concentration (EC50) in series [1] came to 26 nM; in series [2], 16000 nM. For the same compound, the Activity came out at 28% in the series on Rattus norvegicus [3] (1 mg/kg, 4 h) and 20% in the series on Rattus norvegicus [4] (1 mg/kg, 24 h). Moreover, the concentration in series [5] stood at 21 nM. The Ratio in series [6] stood at 7.
`CC1(c2onc(-c3onc4c3CCc3cc(CN5CC(C(=O)O)C5)ccc3-4)c2C(F)(F)F)CC1`: the EC50 in series [1] amounted to 1.3 nM; in series [2], 1300 nM. For the same compound, in series [7], the Ratio EC50 was determined as 1000. Also, the results for the Activity with Rattus norvegicus [3] and in the series with Rattus norvegicus [4] were 85% and 34%, respectively. Moreover, the concentration at 4 h in series [8] was 190 nM. In series [5], this compound gave a concentration at 24 h of 4 nM. In series [6], the Ratio came to 48.
As to `O=C(O)C1CN(Cc2ccc(-c3noc(-c4onc(-c5ccccc5)c4C(F)(F)F)n3)cc2)C1`, the Activity in the series with Rattus norvegicus [3] turned out to be 78%; with Rattus norvegicus [4] it was 91%. The compound also yielded a concentration at 4 h in series [8] of 2100 nM. This compound had a concentration at 24 h in series [5] of 700 nM. Moreover, the Ratio in series [6] turned out to be 3.
Take `O=C(O)C1CN(Cc2ccc3c(c2)OCc2c-3noc2-c2noc(-c3ccccc3)c2C(F)(F)F)C1`: the half-maximal effective concentration (EC50) in series [1] is 0.27 nM; in series [2], 1200 nM. Further, the Ratio EC50 in series [7] came out at 4400. For the same compound, the Activity was determined as 87% in the series on Rattus norvegicus [3] and 93% in the series on Rattus norvegicus [4]. In series [8], the concentration at 4 h is 230 nM. This compound also gave a concentration at 24 h in series [5] of 46 nM. In addition, the Ratio in series [6] stood at 5.
Take `O=C(O)C1CN(Cc2ccc3c(c2)Cc2c-3noc2-c2noc(-c3ccccc3)c2C(F)(F)F)C1`: the results for the EC50 in series [1] and in series [2] were 6.8 nM and 32000 nM, respectively. Moreover, the Ratio EC50 in series [7] was determined as 4700. For the same compound, the Activity is listed as 14% in the series with Rattus norvegicus [3] and 3% in the series on Rattus norvegicus [4]. In addition, the concentration at 4 h in series [8] was 21 nM. Further, the Cp entry in series [5] is on record as “Bld”.
In the case of `CS(=O)(=O)CCNC(=O)C(O)c1ccc2c(c1)CCc1c-2noc1-c1noc(-c2ccccc2)c1C(F)(F)F` (stereo in doubt; 78) [listing 1 of 2 here], the concentration for a half-maximal effect (EC50) in series [1] was determined as 1.6 nM; in series [2] it was 6200 nM. For the same compound, the Activity in the series with Rattus norvegicus [3] came out at 50%; in the series with Rattus norvegicus [4], 43%. In series [8], this compound displayed a concentration at 4 h of 190 nM. Moreover, in series [5], the concentration at 24 h was determined as 26 nM.
For the compound `O=C(O)C[C@H]1CCCN(CC(O)c2ccc3c(c2)CCc2c-3noc2-c2noc(-c3ccccc3)c2C(F)(F)F)C1` (stereo in doubt; 73) [listing 1 of 2 here], the Ratio EC50 in series [7] was 1900.
`O=C(O)C[C@H]1CCCN(CC(O)c2ccc3c(c2)CCc2c-3noc2-c2noc(-c3ccccc3)c2C(F)(F)F)C1` (stereo in doubt; 74) [listing 1 of 2 here]: the figures for the concentration giving a half-maximal response (EC50) in series [1] and in series [2] were 0.33 nM and 1700 nM, respectively. The concentration in series [8] (in vivo, 1 mg/kg, 4 h) amounted to 93 nM; in series [5], 32 nM. Further, the Activity with Rattus norvegicus [4] (1 mg/kg, 24 h) turned out to be 87%. For the same compound, in series [6], the Ratio is 4.
As for `O=C(O)C1CN(Cc2ccc3c(c2)CCc2c-3noc2-c2cccc(C(F)(F)F)c2)C1`, the EC50 in series [1] is 310 nM; in series [2], over 63000 nM. In addition, in series [7], the Ratio EC50 was over 200.
For `CC(C)Oc1ccc(-c2onc3c2CCc2cc(CN4CC(C(=O)O)C4)ccc2-3)cc1C#N`, the EC50 is 4.6 nM in series [1] and over 63000 nM in series [2]. The Ratio EC50 in series [7] is over 14000. In addition, the Activity in the series with Rattus norvegicus [3] is on record as -5%; in the series on Rattus norvegicus [4], 12%. The Cp result is “Bld” in series [8] (in vivo, 1 mg/kg, 4 h, BLD = below limit of detection) and “Bld” in series [5].
`O=C(O)C1CN(Cc2ccc3c(c2)CCc2c-3n[nH]c2-c2onc(-c3ccccc3)c2C(F)(F)F)C1`: the EC50 in series [1] was 190 nM; in series [2], over 63000 nM. For the same compound, the Ratio EC50 in series [7] is over 330.
Consider `O=C(O)C[C@H]1CCCN(CC(O)c2ccc3c(c2)CCc2c-3noc2-c2noc(-c3ccccc3)c2C(F)(F)F)C1` (stereo in doubt; 73) [listing 2 of 2 here], for which the results for the EC50 in series [1] and in series [2] were 4 nM and 7400 nM, respectively. Besides, the Activity in the series with Rattus norvegicus [3] is listed as 70%; in the series with Rattus norvegicus [4] (1 mg/kg, 24 h), 72%. Also, the concentration in series [8] (in vivo, 1 mg/kg, 4 h) worked out at 190 nM; in series [5] it was 160 nM. In addition, the Ratio in series [6] amounted to 1.
On to `O=C(O)C1CN(Cc2ccc3c(c2)OCCc2c(-c4noc(-c5ccccc5)c4C(F)(F)F)noc2-3)C1`, for which the EC50 in series [1] turned out to be 33 nM; in series [2] it was 1600 nM. For the same compound, the Ratio EC50 in series [7] was determined as 48.
On the same counts, the results for `CCOc1ccc(-c2onc3c2CCc2cc(CN4CC(C(=O)O)C4)ccc2-3)cc1OCC` are 1.6 nM, 14000 nM and 8800.
On the same counts, the results for `O=C(O)C1CN(Cc2ccc3c(c2)CCCc2c(-c4noc(-c5ccccc5)c4C(F)(F)F)noc2-3)C1` are 31 nM, 12000 nM and 390.
On the same counts, the results for `O=C1NC(=O)C2(CN(Cc3ccc4c(c3)CCc3c-4noc3-c3noc(-c4ccccc4)c3C(F)(F)F)C2)N1` are 51 nM, 23000 nM and 450.
In the case of `O=C(O)[C@H]1CCCN(CC(O)c2ccc3c(c2)CCc2c-3noc2-c2noc(-c3ccccc3)c2C(F)(F)F)C1` (stereo in doubt; 75) [listing 1 of 2 here], the Ratio EC50 in series [7] is 62000.
On to `CS(=O)(=O)CCNC(=O)C(O)c1ccc2c(c1)CCc1c-2noc1-c1noc(-c2ccccc2)c1C(F)(F)F` (stereo in doubt; 77) [listing 1 of 2 here], for which the EC50 in series [1] is 200 nM; in series [2], 18000 nM.
On to `CS(=O)(=O)CCNC(=O)C(O)c1ccc2c(c1)CCc1c-2noc1-c1noc(-c2ccccc2)c1C(F)(F)F` (stereo in doubt; 78) [listing 2 of 2 here], for which the Ratio EC50 in series [7] was 3900.
In the case of `Cn1nc(-c2noc(-c3ccccc3)c2C(F)(F)F)c2c1-c1ccc(CN3CC(C(=O)O)C3)cc1CC2`, the concentration giving a half-maximal response (EC50) is 21 nM in series [1] and over 63000 nM in series [2]. In series [7], the Ratio EC50 is over 3000.
With `O=C(O)[C@H]1CCCN(CC(O)c2ccc3c(c2)CCc2c-3noc2-c2noc(-c3ccccc3)c2C(F)(F)F)C1` (stereo in doubt; 76) [listing 2 of 2 here], in series [7], the Ratio EC50 was determined as 620.
On the same count and under the same terms, then `O=C(O)C[C@H]1CCCN(CC(O)c2ccc3c(c2)CCc2c-3noc2-c2noc(-c3ccccc3)c2C(F)(F)F)C1` (stereo in doubt; 74) [listing 2 of 2 here], with 5200.
As to `CN1Cc2c(noc2-c2onc(-c3ccccc3)c2C(F)(F)F)-c2ccc(CN3CC(C(=O)O)C3)cc21`, the EC50 in series [1] was 1.6 nM; in series [2] it was over 63000 nM. Further, in series [7], the Ratio EC50 is over 39000.
Regarding `CS(=O)(=O)CCNC(=O)C(O)c1ccc2c(c1)CCc1c-2noc1-c1noc(-c2ccccc2)c1C(F)(F)F` (stereo in doubt; 77) [listing 2 of 2 here], the Ratio EC50 in series [7] worked out at 90.
As to `O=C(O)[C@H]1CCCN(CC(O)c2ccc3c(c2)CCc2c-3noc2-c2noc(-c3ccccc3)c2C(F)(F)F)C1` (stereo in doubt; 75) [listing 2 of 2 here], the concentration for a half-maximal effect (EC50) turned out to be 0.21 nM in series [1] and 13000 nM in series [2]. Besides, the Activity with Rattus norvegicus [3] (1 mg/kg, 4 h) amounted to 76%; in the series on Rattus norvegicus [4] (1 mg/kg, 24 h), 76%. Further, the concentration at 4 h in series [8] is 140 nM. Moreover, the concentration in series [5] was found to be 49 nM. For the same compound, in series [6], the Ratio came out at 3.
For `CC(C)Oc1ccc(-c2onc3c2CCc2cc(CN4CC(C(=O)O)C4)ccc2-3)c(C(F)(F)F)c1`, the EC50 in series [1] stood at 24 nM; in series [2], 11000 nM. Besides, in series [7], the Ratio EC50 was 460.
The matching figures for `Cn1nc2c(c1-c1noc(-c3ccccc3)c1C(F)(F)F)CCc1cc(CN3CC(C(=O)O)C3)ccc1-2`: 380 nM, over 63000 nM and over 170.
